Results as given in ChEMBL document CHEMBL1154331, “Allenyl and alkynyl phenyl ethers from the endolichenic fungus Neurospora terricola” (J Nat Prod, 2009).

Legend:
MCF7 = experiment: Cytotoxicity against human MCF7 cells after 48 hrs by MTT assay; type: functional, cell-based; settings: MCF7, 48 h
In short: (§1)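 Run in triplicate; 10^4 cells per well, attached overnight. Cells exposed 4 h at 37 °C, 5% CO2, to compounds serially diluted from 10 mg/mL DMSO stocks (vehicle wells 0.2% DMSO in medium), then medium changed to fresh DMEM and grown a further 48 h. MTT at 0.5 mg/mL added for 3 h at 37 °C in the dark; formazan dissolved in DMSO, absorbance read at 540 nm.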

HeLa = experiment: Cytotoxicity against human HeLa cells after 48 hrs by MTT assay; type: functional, cell-based; in short: as §1

Compound	IC50 (MCF7)	IC50 (HeLa)
C#C[C@H](O)COc1ccc(COC)cc1	116 µM	92.6 µM
C#C[C@H](O)COc1ccc(COC(C)=O)cc1	> 171 µM	> 171 µM
O=c1[nH]cc(F)c(=O)[nH]1 [FLUOROURACIL]	–	10 µM
C=C=CCOc1ccc(CO[C@@H]2O[C@H](CO)[C@@H](O)[C@H](O)[C@H]2O)cc1 [TERRICOLLENE A]	59.2 µM	53.3 µM
C=C=CCOc1ccc(CO[C@@H]2O[C@H](CO)[C@@H](O)[C@H](O)[C@@H]2O)cc1 [TERRICOLLENE B]	> 118 µM	> 118 µM
C=C=CCOc1ccc(CO)cc1 [TERRICOLLENE C]	114 µM	85.2 µM
C#C[C@H](O)COc1ccc(CO)cc1 [TERRICOLYNE]	> 200 µM	> 200 µM
